{"source": "paper PMC6226371", "about": "(Journal of medicinal chemistry, 2018)", "key": {"[1]": {"target": "T1, hMC4R (Homo sapiens, UniProt P32245)", "format": "cell-based"}, "[2]": {"target": "T1, hMC4R", "test": "PRESTO-Tango β-arrestin2 recruitment assay, HTLA cells transfected with hMC4R", "format": "cell-based"}, "[3]": {"target": "T1, hMC4R", "test": "AlphaScreen cAMP Schild analysis, inhibition of NDP-MSH agonist stimulation", "format": "cell-based", "conditions": "antagonism of NDP-MSH, pA2 = −log(Ki)", "outline": "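HEK293 cells stably expressing Flag-tagged hMC4R (calcium phosphate transfection, G418 selection), lifted with Versene, 10,000 cells/well in HBSS stimulation buffer (0.5 mM IBMX, 5 mM HEPES, 0.1% BSA, pH 7.4).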"}, "[4]": {"target": "mMC4R-NanoLuc and mMC4R-HaloTag homodimer (Mus musculus, UniProt P56450)", "test": "NanoBRET ligand-induced response of the mMC4R homodimer", "format": "cell-based"}, "[5]": {"target": "human melanocortin-4 receptor (hMC4R-Flag) (human) (UniProt P32245)"}, "[6]": {"system": "hMC4R", "conditions": "1 µM, not significant; cited from earlier work"}}, "note": "Where two headings read alike, the source gives them in different places.", "data": [{"compound": "CC(=O)N[C@@H](Cc1c[nH]cn1)C(=O)N[C@H](Cc1ccc2ccccc2c1)C(=O)N[C@@H](CCCNC(=N)N)C(=O)N[C@@H](Cc1c[nH]c2ccccc12)C(=O)N1CCC[C@H]1C(=O)NCC(=O)N1CCC[C@H]1C(=O)NCC(=O)N1CCC[C@H]1C(=O)NCC(=O)N1CCC[C@H]1C(=O)NCC(=O)N1CCC[C@H]1C(=O)NCC(=O)N1CCC[C@H]1C(=O)NCC(=O)N[C@@H](Cc1c[nH]cn1)C(=O)N[C@H](Cc1ccccc1)C(=O)N[C@@H](CCCNC(=N)N)C(=O)N[C@@H](Cc1c[nH]c2ccccc12)C(N)=O", "note": "[CJL-1–63]", "values": [{"measurement": "cAMP pharmacology", "setting": "[1]; hMC4R", "value": "single digit nanomolar potent agonists"}]}, {"compound": "CC(=O)NCCCOCCOCCOCCCNC(=O)COCC(=O)N[C@@H](Cc1c[nH]cn1)C(=O)N[C@H](Cc1ccccc1)C(=O)N[C@@H](CCCNC(=N)N)C(=O)N[C@@H](Cc1c[nH]c2ccccc12)C(N)=O", "note": "[CJL-1–116]", "values": [{"measurement": "EC50", "setting": "[2]", "value": "140 ± 70", "unit": "nM"}, {"measurement": "fold increase in β-arrestin recruitment potency compared to CJL-1–14", "setting": "[2]; hMC4R", "value": "< 3", "unit": "fold"}, {"measurement": "EC50", "setting": "[1]", "value": "2 ± 0.3", "unit": "nM"}]}, {"compound": "CC(=O)N[C@@H](Cc1c[nH]cn1)C(=O)N[C@H](Cc1ccc2ccccc2c1)C(=O)N[C@@H](CCCNC(=N)N)C(=O)N[C@@H](Cc1c[nH]c2ccccc12)C(=O)NCCCOCCOCCOCCCNC(=O)COCC(=O)NCCCOCCOCCOCCCNC(=O)COCC(=O)N[C@@H](Cc1c[nH]cn1)C(=O)N[C@H](Cc1ccccc1)C(=O)N[C@@H](CCCNC(=N)N)C(=O)N[C@@H](Cc1c[nH]c2ccccc12)C(N)=O", "note": "[CJL-5–74]", "values": [{"measurement": "cAMP pharmacology", "setting": "[1]; hMC4R", "value": "single digit nanomolar potent agonists"}]}, {"compound": "Ac-His-DNal(2ʹ)-Arg-Trp-NH2 [CJL-1–80]", "values": [{"measurement": "β-Arrestin recruitment, % of maximal signal at 10 µM compared to control NDP-MSH maximal signal", "setting": "[2]; hMC4R", "value": 30, "unit": "% at 10 µM"}, {"measurement": "β-Arrestin recruitment, % of maximal signal at 10 µM compared to control NDP-MSH maximal signal", "setting": "[2]; hMC4R, listed as Ac-His-DNal(2ʹ)-Arg-Trp-NH2", "value": 30, "unit": "%"}, {"measurement": "pA2 (Schild analysis)", "setting": "[3]", "value": "7.82±0.03"}, {"measurement": "cAMP signaling, % of maximal signal at 10 µM compared to control NDP-MSH maximal signal", "setting": "[1]; hMC4R, at 10 µM", "value": 50, "unit": "%"}, {"measurement": "change in BRET signal from basal levels", "setting": "[4]; 10^−5, 10^−7 and 10^−9 M", "value": "no significant changes"}]}, {"compound": "MTII (peptide)", "values": [{"measurement": "cAMP signaling EC50 (AlphaScreen, HEK293 cells stably expressing hMC4R)", "setting": "[5]", "value": 0.03, "unit": "nM"}]}, {"compound": "NDP-MSH (peptide)", "values": [{"measurement": "cAMP signaling EC50 (AlphaScreen, HEK293 cells stably expressing hMC4R)", "setting": "[5]", "value": 0.06, "unit": "nM"}]}, {"compound": "α-MSH [reference compound]", "values": [{"measurement": "decrease of mean BRET signal compared to basal BRET signal", "setting": "[6]", "value": "approximately 20%"}, {"measurement": "reduction in BRET signal compared to basal signal", "setting": "[4]; ligand at 10 µM", "value": 15, "unit": "%"}]}]}
